Laboratory results taken from article PMC5774476 (Drug Design, Development and Therapy, 2018).
Where two headings read alike, the source gives them in different places.

Experiments:
WiDR cells = assay: MTT cytotoxicity assay on WiDR colorectal cancer cells; type: cell-based; conditions: for IC50: Homo sapiens, WiDr, 24 h; for SI (selectivity index): ratio of IC50 in Vero versus that in WiDR cells, selective if >3
Summary of the method: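 WiDR cells grown in RPMI 1640 with 0.1 mg/mL streptomycin (5% CO2, 37°C); confluent cells seeded 1×10^4/well for 24 h, then exposed 24 h to test compound (1% DMSO solution diluted in medium) at 3.906–500 µg/mL. MTT 4 h, formazan dissolved overnight in 10% SDS/0.01 N HCl, A595. Viability vs untreated and cell-free controls; IC50 by probit, mean of three experiments; SI = Vero IC50/WiDR IC50.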

[1] = IC50 slightly higher than that of chloroquine; cited from earlier work

| SMILES | IC50 (WiDR cells; read-out: IC50 (µM) WiDR) [µM] | IC50 (WiDR cells; read-out: IC50 (µg/mL) WiDR) [µg/mL] | cytotoxicity category (CSIR criteria) (WiDR cells; WiDR cell line) | cytotoxic activity (in words) (WiDR cells; WiDR cells, MTT) | SI (selectivity index) (WiDR cells) | SI (selectivity index) (WiDR cells; listed as compound 5) | antimalarial activity [1] |
| --- | --- | --- | --- | --- | --- | --- | --- |
| O=c1c2ccc(O)cc2oc2c(O)c(O)ccc12 [Compound 5, 3,4,6-trihydroxyxanthone] | 37.8 ± 10.6 | 9.23 ± 2.58 | moderate (moderate (6.25 µg/mL < mean IC50 <15 µg/mL)) | exhibited cytotoxic activity | 66.39 | 66.40 | good antimalarial activity |
| COc1cccc2c1C(=O)c1c(O)c3c(c(O)c1C2=O)C[C@@](O)(C(=O)CO)C[C@@H]3O[C@H]1C[C@H](N)[C@H](O)[C@H](C)O1 [Doxorubicin, doxorubicin, reference compound] | 3.04 ± 0.184 | 1.65 ± 0.19 | – | – | 49.38 | – | – |
